The list is not random: actives were taken first. Their share in the collection is about 0.37%.
FXIa single inh: inhibitors of human coagulation factor XIa. purified human FXIa, fluorogenic AMC substrate cleavage. P03951. 33,000 tested, 0.3% active. inhibition, % at 10 µM;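 active means inhibition above 40% in the primary screen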
FXIIa single: blocks human coagulation factor XIIa activity; P00748; purified human FXIIa, AMC substrate fluorescence, 2 h; inhibition, % at 10 µM; 33,000 tested, 0.2% active; AID 701; in the data active means inhibition above about 30%
Yeast tox: Inhibits yeast growth, turbidity readout; S. cerevisiae wild-type growth, A595 turbidity, 16 h; 30,000 tested, 0.3% active; growth inhibition, % at 25 µM (by protocol);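 active means mutant and wild-type yeast strains alike exhibit over 30% growth inhibition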
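Test system: Wild-type and eIF2Bepsilon-R284H mutant S. cerevisiae, screened separately | Dosing: Single 25 µM compound dose in 0.2% DMSO | Schedule: 16 h compound exposure during growth at 30 °C | Detection: A595 turbidity | Evaluation: Growth inhibition (%) versus cell controls and blanks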
A number is an active result.

`O=c1cccc2n1CC1CC2CN(S(=O)(=O)c2ccccc2)C1` (stereo not drawn) gave FXIa single inh 41.7 and FXIIa single inactive.
O=C(COc1ccc(Cl)cc1Cl)N1CCN(C/C=C/c2ccccc2)CC1 was read as FXIa single inh inactive, FXIIa single inactive and Yeast tox 44.2.
O=C(Nc1ccc(F)cc1)N1CC2CC(C1)c1cccc(=O)n1C2 (stereo not drawn) was read as FXIa single inh inactive and FXIIa single inactive.
For CN1CCN(C(=O)COc2ccc(S(=O)(=O)NCc3ccccc3)cc2Cl)CC1 the results were FXIa single inh inactive, FXIIa single inactive and Yeast tox inactive.
`Cc1ccc(-c2nc(N(C)C3CCN(C)CC3)c3ccccc3n2)cc1` gave FXIa single inh inactive, FXIIa single inactive and Yeast tox inactive.
For CSc1ncc(Cl)c(C(=O)O)n1 (tested in a mixture with another compound) the results were FXIa single inh inactive and FXIIa single inactive.

Bioassay records from PubChem.
